Source: PubChem BioAssay (The Scripps Research Institute Molecular Screening Center)
pPAFAH inh: inhibitors of human plasma PAF acetylhydrolase (pPAFAH). inhibition, % at 3.39 µM. AID 463082. Q13093. recombinant pPAFAH, FP-rhodamine probe fluorescence polarization. hit rate 1.5% among 330,000;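 active = inhibition above the mean inhibition across the screen plus 3 SD, cut at about 25% in these data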;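 also: inhibitors block binding of the rhodamine activity-based probe so polarization drops; 0% = enzyme with DMSO and 100% = wells lacking pPAFAH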
PAFAH1B2 inh: inhibitors of human PAFAH1B2; P68402; recombinant PAFAH1B2, FP-rhodamine activity probe, fluorescence polarization; inhibition, % at 3.39 µM; hit rate 1.2% among 340,000;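 active = inhibition above the mean of all tested compounds plus 3 SD, cut at about 24% in these data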;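 also: 0% = enzyme with DMSO and 100% = wells lacking PAFAH1B2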
Target sequence (P68402 whole entry, looked up): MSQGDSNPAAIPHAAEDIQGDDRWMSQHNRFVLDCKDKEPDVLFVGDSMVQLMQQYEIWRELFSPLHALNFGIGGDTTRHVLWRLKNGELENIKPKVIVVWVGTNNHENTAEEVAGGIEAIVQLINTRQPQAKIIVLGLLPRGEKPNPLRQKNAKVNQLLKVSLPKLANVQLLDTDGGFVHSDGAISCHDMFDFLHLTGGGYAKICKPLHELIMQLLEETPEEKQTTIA
IMP-1 inh: blocks Pseudomonas aeruginosa IMP-1 metallo-beta-lactamase; purified IMP-1, nitrocefin hydrolysis, epi-absorbance fluorescence; inhibition, % at 5.6 µM; AID 1556; hit rate 0.45% among 290,000;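 active = inhibition above the mean plus 3 SD of all compounds in the same screening run, cut at about 4.5% in these data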;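 also: 0% = IMP-1 with DMSO and 100% = DMSO wells lacking enzyme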
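System: Purified IMP-1 | Read-out basis: Percent enzyme inhibition | Controls: IMP-1 with DMSO as 0%, enzyme-free DMSO as 100% | Replicates: One well per compound | Doses: 5.6 µM nominal single concentration | Detection: Epi-absorbance fluorescence, 480 nm excitation, 530 nm emission | Incubation: 25 °C, 15 min preincubation, 25 min reaction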
PAFAH1B3 inh: inhibitors of human PAFAH1B3; hit rate 0.28% among 340,000; inhibition, % at 3.39 µM; recombinant PAFAH1B3, FP-rhodamine probe, fluorescence polarization;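 active = inhibition above the screen-wide average of all tested compounds plus 3 SD, cut at about 25% in these data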;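 also: 0% = enzyme with DMSO only and 100% = wells lacking PAFAH1B3 protein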
Target sequence (Q15102 whole entry, looked up): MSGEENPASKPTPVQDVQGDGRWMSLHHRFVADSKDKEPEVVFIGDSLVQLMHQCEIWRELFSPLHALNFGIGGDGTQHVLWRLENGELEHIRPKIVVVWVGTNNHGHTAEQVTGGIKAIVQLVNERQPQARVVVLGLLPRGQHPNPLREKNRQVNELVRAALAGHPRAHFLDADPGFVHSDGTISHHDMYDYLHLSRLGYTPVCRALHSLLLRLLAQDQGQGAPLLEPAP
PAFAH2 inh: inhibitors of human PAFAH2; hit rate 0.99% among 340,000; inhibition, % at 3.39 µM; recombinant PAFAH2, FP-rhodamine activity probe, fluorescence polarization;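 active = inhibition above the mean over all tested compounds plus 3 SD, cut at about 30% in these data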;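 also: inhibitors block probe labeling of enzyme so polarization drops; 0% = enzyme with DMSO and 100% = wells lacking PAFAH2 protein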
VIM-2 inh: blocks Pseudomonas aeruginosa VIM-2 metallo-beta-lactamase; hit rate 0.89% among 290,000; inhibition, % at 5.6 µM; AID 1527; purified VIM-2, nitrocefin hydrolysis, epi-absorbance fluorescence;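 active = inhibition above the mean of all tested compounds plus 3 SD, cutoff set per screening run, cut at about 7.5% in these data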;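 also: red hydrolysis product quenches plate fluorescence so inhibitors raise well fluorescence; 0% = enzyme with DMSO and 100% = DMSO without enzyme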
An asterisk follows results filed as active; · = not tested or not shown. Rows were chosen to be rich in hits. Some 3.6% of all compounds tested hit in one or more screens of this group.

SMILES	pPAFAH inh	PAFAH1B2 inh	IMP-1 inh	PAFAH1B3 inh	PAFAH2 inh	VIM-2 inh
COc1ccc(NC(=O)c2cc3ccccc3cc2O)cc1	32*	2	1	11	8	0
COC(=O)Nc1ccc(S(=O)(=O)N2CCC(C)CC2)cc1	-6	25*	-3	-5	9	-1
O=C(NN=C1CCCC1)c1cc(Cl)cc(Cl)c1O	34*	0	-3	14	7	-2
O=C(c1ccccc1)c1ccc(N2CCN(C(=O)c3cccc(F)c3F)CC2)c(F)c1	7	2	-1	2	-5	-2
CCOC(=O)/C(N=Nc1sc(C(=O)OCC)c(C)c1C(=O)OCC)=C(\C)O	2	·	-2	·	·	1
C[C@H](NC(=O)c1nc[nH]c1C(=O)NC1CCNCC1)C(=O)OCc1ccccc1	4	·	·	·	·	·
C=CCNc1nc(C(=O)OCC(=O)NCc2cccc(Cl)c2)cs1	25*	2	·	4	29	·
COc1cccc2c1C(=O)c1c(O)c3c(c(O)c1C2=O)C[C@](O)(C(C)=O)C[C@H]3O[C@@H]1C[C@@H](N)[C@@H](O)[C@@H](C)O1	57*	49*	·	43*	51*	·
Nc1nc(=S)ss1	·	1	·	5	4	·
COc1cccc(Nc2nc3ccccc3nc2NS(=O)(=O)c2cccs2)c1	32*	11	-3	-1	8	0
CCOc1ccc(OCCC(=O)OCC(=O)Nc2cc(C)nn2-c2ccccc2)cc1	22	8	·	1	-3	·
Cc1ccnc(NC(=S)N2CCN(c3cccc(C(F)(F)F)c3)CC2)c1	2	4	-2	1	5	-3
CC(=O)Nc1cccc(NC(=O)Cc2ccc3ccccc3c2)c1	5	7	-1	8	-3	-1
COc1ccc(CC(=O)NNC(=O)c2ccc(NC(C)=O)cc2)cc1	7	0	9.6*	-1	8	-1
Cc1ccc(OCc2nnc(NC(=O)c3ccco3)s2)c(C)c1	9	7	-2	-4	11	0
CCOC(=O)c1ccccc1Nc1cc(C)nc2nc(C)nn12	0	6	-2	3	1	9.5*
O=S(=O)(c1ccc(Cl)cc1)N1CCN(CCc2ccccc2)CC1	-10	28*	-1	13	1	-2
O=c1cc(O)n(Cc2ccc(F)cc2)c(=O)[nH]1	·	14	-1	15	3	-3
COC1=C/C(=C/c2c(N)n3nc(-c4ccc(C)cc4)sc3nc2=O)C=CC1=O	·	28*	-3	18	13	-3
C[C@@H]1O[C@@H](OC[C@H]2O[C@@H](Oc3cc(O)c4c(=O)cc(-c5ccc(O)c(O)c5)oc4c3)[C@H](O)[C@@H](O)[C@@H]2O)[C@H](O)[C@H](O)[C@H]1O	15	75*	·	87*	23	·
O=c1c(OC2OC(CO)C(O)C(O)C2O)c(-c2ccc(O)c(O)c2)oc2cc(O)cc(O)c12 (configuration not stated)	29*	3	-2	46*	-7	-4
CCc1cc(C(=O)OC)c(NC(=O)CCC(=O)O)s1	0	-3	15*	12	-2	1
COc1ccc(/C=C2\SC(=S)N(CCCC(=O)NNC(=O)c3ccccc3O)C2=O)cc1	15	4	-1	3	5	-1
COCc1nnc(NC(=O)CCCOc2ccccc2)s1	34*	2	-3	11	-2	2
O=C(/C(=N/N=C/c1ccc(O)c(O)c1)c1ccccc1)c1ccccc1	30*	19	0	2	-9	-1
SMILES	pPAFAH inh	PAFAH1B2 inh	IMP-1 inh	PAFAH1B3 inh	PAFAH2 inh	VIM-2 inh
O=c1oc(-c2ccc(O)c(O)c2)cc2cccc(O)c12	25*	-1	·	2	17	·
Cc1ccc(NS(=O)(=O)c2cccc(C(=O)Nc3c(C)n(C)n(-c4ccccc4)c3=O)c2)cc1	25*	·	-3	·	·	-2
COc1ccc(S(=O)(=O)N2CCC(NC(=O)c3cccnc3)CC2)cc1	-1	3	-5	-1	8	-5
O=C(NC1(O)C(=O)c2ccccc2C1=O)c1c(Cl)cccc1Cl	7	·	-1	·	·	-2
O=C(NNC(=O)c1ccccc1O)c1ccc(Cl)c(S(=O)(=O)N2CCc3ccccc32)c1	30*	1	·	4	14	·
C(=N\Nc1nncc2ccccc12)/c1ccccn1	1	2	6.5*	7	8	1
O=C(COC(=O)c1ccccc1)NCc1ccco1	3	1	-1	5	13	-3
CC(=O)OC1CC(C)N(C(=O)c2ccccc2)c2ccc(C)cc21 (configuration not stated)	2	4	-3	4	-6	-2
CN(Cc1ccccc1F)C(=O)CCNC(=O)c1ccc(C(C)(C)C)cc1	5	28*	·	1	-3	·
CCOc1cc(Br)cc(/C=C2\SC(=Nc3ccccc3)NC2=O)c1O	25*	6	-3	7	12	-1
COC(=O)c1c(C(=O)c2ccc(Br)cc2)n(C)c2ccccc12	-9	-3	·	-4	5	·
COc1cccc(OCC(=O)N(Cc2nc(-c3ccc(Cl)cc3)no2)C(C)C)c1	26*	-2	-5	8	-7	-3
Cc1ccc(S(=O)(=O)N2CCC(=O)N(C(COCc3cccc(C)c3)Cc3ccccc3)CC2)cc1 (configuration not stated)	2	13	-1	4	4	-1
CCn1c(C)nc2cc(C(=O)NNC(=O)c3ccc(C)cc3)ccc21	3	3	·	-6	-4	·
Cc1ccc(NC(=O)COC(=O)Cc2csc(-c3cccc(F)c3)n2)cc1C	27*	20	-1	8	2	-2
O=C(Nc1cccc(-c2ccc3nncn3n2)c1)C(F)(F)F	0	-1	-4	9	-4	8.0*
COc1ccccc1C(=O)NC(CCSC)C(=O)NCc1ccncc1 (configuration not stated)	0	1	·	-2	4	·
Cc1nn(C(=O)c2ccco2)c(C)c1Sc1ccccc1	4	3	-2	11	52*	1
Cc1ccccc1C(=O)N[C@H](C(=O)OCC(=O)NC1CC1)C(C)C	2	6	·	9	-3	·
OCCNCCO	2	4	-4	7	6	-2
